Consider seven compounds from ChEMBL document CHEMBL2321693, “Optimizing solubility and permeability of a biopharmaceutics classification system (BCS) class 4 antibiotic drug using lipophilic fragments disturbing the crystal lattice” (J Med Chem, 2013).

Data set [1] is described as follows: Apparent solubility of the compound in fasted state simulated intestinal fluid at pH 6.5 by shake flask method relative to ciprofloxacin. Particulars: simulated gi fluid. The class given is physicochemical. In a few lines: (§1)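 Small-scale shake flask. Excess solid in 500 μL medium (n = 3): USP pH 7.4 phosphate buffer, or pH 6.5 phosphate buffer or FaSSIF per Galia. Supernatant assayed by LC-MS/MS.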

Data set [2] is described as follows: Efflux ratio of permeability from basolateral to apical side to apical to basolateral side in human Caco2 cells. The class given is ADME, cell-based. The conditions noted are these: Caco-2.
A short description of data set [3]: Apparent solubility of the compound in phosphate buffer at pH 7.4 by shake flask method relative to ciprofloxacin. The class given is physicochemical. The essentials: as §1
A short description of data set [4]: Apparent permeability of the compound from apical to basolateral side in human Caco2 cells at pH 6.5/7.4 by LC-MS/MS analysis. It is filed as ADME, cell-based. Particulars: Caco-2, pH 6.5. In a few lines: (§2)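 Caco-2 monolayers ([…] cells seeded on polycarbonate inserts, 0.4 μm pores), kept in 90% air/10% CO2. Transport run at 37 °C across a 6.5/7.4 pH gradient, started by adding 10 μM drug to the donor side. Papp = (ΔQ/Δt)/(A·C0), from steady-state flux, filter area and initial donor concentration. LC-MS/MS quantitation. Mean ± SD of triplicates.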

Data set [5] in a line: Apparent permeability of the compound from basolateral to apical side in human Caco2 cells by LC-MS/MS analysis. It is filed as ADME, cell-based. Particulars: Caco-2. In a few lines: as §2
A short description of data set [6]: Apparent solubility of the compound in phosphate buffer at pH 6.5 by shake flask method relative to ciprofloxacin. The class given is physicochemical. The essentials:
as §1

Consider `CCOC(=O)c1cn(C2CC2)c2cc(N3CCNCC3)c(F)cc2c1=O` [CIPROFLOXACIN ETHYL ESTER], for which the “fold change (FC)” value in data set [1], in data set [3] and in data set [6] was 2 in each case. Also, the efflux ratio in data set [2] was determined as 7. Besides, the Papp A→B in data set [4] turned out to be 3.45 ×10⁻⁶ cm/s. In addition, in data set [5], the Papp B→A came to 24.3 ×10⁻⁶ cm/s.
Regarding `CCCCOC(=O)c1cn(C2CC2)c2cc(N3CCNCC3)c(F)cc2c1=O`, the “fold change (FC)” value in data set [1] was 10; in data set [3] it was 4; in data set [6] it was 27. Further, the efflux ratio in data set [2] was found to be 13. For the same compound, the Papp A→B in data set [4] worked out at 4.95 ×10⁻⁶ cm/s. Moreover, the Papp B→A in data set [5] stood at 65.9 ×10⁻⁶ cm/s.
For the compound `CC(C)OC(=O)c1cn(C2CC2)c2cc(N3CCNCC3)c(F)cc2c1=O`, the “fold change (FC)” value in data set [1], in data set [3] and in data set [6] was 0.5 throughout. The efflux ratio in data set [2] turned out to be 7. In addition, the Papp A→B in data set [4] worked out at 4.69 ×10⁻⁶ cm/s. Moreover, the Papp B→A in data set [5] stood at 35.2 ×10⁻⁶ cm/s.
Turning to `COC(=O)c1cn(C2CC2)c2cc(N3CCNCC3)c(F)cc2c1=O`, the “fold change (FC)” value was 111 in data set [1], 48 in data set [3] and 66 in data set [6]. In addition, the efflux ratio in data set [2] turned out to be 19. Also, in data set [4], the Papp A→B was determined as 1.01 ×10⁻⁶ cm/s. Further, the Papp B→A in data set [5] was found to be 19.7 ×10⁻⁶ cm/s.
Regarding `O=C(OCc1ccccc1)c1cn(C2CC2)c2cc(N3CCNCC3)c(F)cc2c1=O`, in data set [2], the efflux ratio is 18. In addition, the apparent permeability from apical to basolateral (Papp A→B) in data set [4] worked out at 6.42 ×10⁻⁶ cm/s. Further, the Papp B→A in data set [5] is 116 ×10⁻⁶ cm/s.
Turning to `CCCCCCOC(=O)c1cn(C2CC2)c2cc(N3CCNCC3)c(F)cc2c1=O`, the efflux ratio in data set [2] was found to be 19. Moreover, the Papp A→B in data set [4] stood at 13.9 ×10⁻⁶ cm/s. In addition, the Papp B→A in data set [5] came out at 264 ×10⁻⁶ cm/s.
Turning to `CCCOC(=O)c1cn(C2CC2)c2cc(N3CCNCC3)c(F)cc2c1=O`, the “fold change (FC)” value in data set [1], in data set [3] and in data set [6] was 0.5 throughout. Also, in data set [2], the efflux ratio amounted to 146. The Papp A→B in data set [4] was 0.43 ×10⁻⁶ cm/s. Besides, the Papp B→A in data set [5] was 62.8 ×10⁻⁶ cm/s.
